Seven compounds from ChEMBL document CHEMBL1149302, “Design, synthesis, and pharmacological characterization of novel, potent NMDA receptor antagonists” (J Med Chem, 2004) can be followed below.

For assay [1], the target named is Glutamate NMDA receptor. The experiment in a line: Displacement of [3H]CGP-39653 from rat brain NMDA receptor. The essentials: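 Rat brain membranes prepared per Ransom and Stec with modifications. Binding with 2 nM [3H]CGP 39653, with bound radioactivity measured by scintillation counting. Racemates tested. Values are antilog of log mean of at least three experiments.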
Background: In a radioligand displacement assay an active substance lowers the binding of a labelled ligand.

The nature of assay [2]: Displacement of [3H]AMPA from rat cortex AMPA receptor. The method, boiled down: (§1)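 Rat brain membranes prepared per Ransom and Stec with modifications. Radioligand binding with 5 nM [3H]AMPA, or 5 nM [3H]kainic acid in the absence of CaCl2. Bound radioactivity measured by scintillation counting. Racemates tested. Values are antilog of log mean of at least three experiments.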

A short description of assay [3]: Displacement of [3H]kainic acid from rat brain kainate receptor. The essentials: as §1
Assay [4] deals with Mus musculus. The experiment in a line: Anticonvulsant activity in ip dosed DBA/2 mouse assessed as inhibition of tonic extension seizures. The format is functional. The conditions noted are these: DBA/2, ip. The method, boiled down: (§2)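 Male DBA/2 mice (6-12 g, 22-26 days old) dosed ip in 100 μL/10 g. Compounds dissolved in 0.1 mM NaOH and brought to pH 7.3-7.7 with phosphate buffer; vehicle water. 45 min after dosing, a 110 dB bell sounded for 60 s or until clonic seizure onset. Seizure scoring: wild running 1, clonus 2, tonic extension 3, respiratory arrest 4. ED50 reported in μmol/kg.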

Assay [5] deals with Mus musculus. Put plainly: Anticonvulsant activity in ip dosed DBA/2 mouse assessed as inhibition of clonic seizures. In kind it is functional. The conditions noted are these: DBA/2, ip. The method, boiled down:
as §2

The target of assay [6] is Metabotropic glutamate receptor 1 (Rattus norvegicus) (UniProt P23385). Put plainly: Activity at rat mGluR1 expressed in CHO cells at 1 mM. The format is cell-based. The essentials: (§3)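 Rat mGluR1α, mGluR2, mGluR4a and mGluR5a each expressed in CHO cell lines. Compounds tested at 1 mM for both agonist and antagonist activity.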
For assay [7], the target named is Metabotropic glutamate receptor 2 (Rattus norvegicus) (UniProt P31421). The experiment in a line: Activity at rat mGluR2 expressed in CHO cells at 1 mM. In kind it is cell-based. The essentials: as §3
Assay [8] has as its target Metabotropic glutamate receptor 4 (Rattus norvegicus) (UniProt P31423). The experiment in a line: Activity at rat mGluR4a expressed in CHO cells at 1 mM. The format is cell-based. The essentials: as §3
Assay [9] addresses Metabotropic glutamate receptor 5 (Rattus norvegicus) (UniProt P31424). Put plainly: Activity at rat mGluR5a expressed in CHO cells at 1 mM. The format is cell-based. The essentials: as §3
Assay [10] is filed under the species Rattus norvegicus. The experiment in a line: Activity at Kainate receptor in rat cortical slice assessed as antagonism of 5 uM kainic acid-induced response. In kind it is functional.
Assay [11] can be described thus: Activity at NMDA receptor in rat corticle slice assessed as antagonism of 10 uM NMDA-induced response. The format is functional. The essentials:
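Modified rat cortical wedge preparation; depolarizing responses induced by NMDA (10 μM) recorded and antagonism measured. Racemates tested. Values are antilog of the log mean of at least three individual experiments, with ±SEM on a logarithmic distribution.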

Assay [12] concerns Mus musculus. Put plainly: Induction of sedation in DBA/2 mouse at 100 […], ip. The format is functional, organism-based.
The subject of assay [13] is Mus musculus. Put plainly: Reduction of locomotor activity in DBA/2 mouse at 100 […], ip. The format is functional, organism-based.
Assay [14] is filed under the species Rattus norvegicus. Put plainly: Activity at AMPA receptor in rat cortical slice assessed as antagonism of 5 uM AMPA-induced response. The format is functional.
Assay [15] concerns the target Glutamate NMDA receptor. Put plainly: Displacement of [3H]CPP from rat brain NMDA receptor.

The structures appear in SMILES notation. Activity calls are given as the source filed them. The calls are words filed in the database; no cut-off is given here.

Sequence of Metabotropic glutamate receptor 5 (Rattus norvegicus) (P31424 21-1203 limits assumed): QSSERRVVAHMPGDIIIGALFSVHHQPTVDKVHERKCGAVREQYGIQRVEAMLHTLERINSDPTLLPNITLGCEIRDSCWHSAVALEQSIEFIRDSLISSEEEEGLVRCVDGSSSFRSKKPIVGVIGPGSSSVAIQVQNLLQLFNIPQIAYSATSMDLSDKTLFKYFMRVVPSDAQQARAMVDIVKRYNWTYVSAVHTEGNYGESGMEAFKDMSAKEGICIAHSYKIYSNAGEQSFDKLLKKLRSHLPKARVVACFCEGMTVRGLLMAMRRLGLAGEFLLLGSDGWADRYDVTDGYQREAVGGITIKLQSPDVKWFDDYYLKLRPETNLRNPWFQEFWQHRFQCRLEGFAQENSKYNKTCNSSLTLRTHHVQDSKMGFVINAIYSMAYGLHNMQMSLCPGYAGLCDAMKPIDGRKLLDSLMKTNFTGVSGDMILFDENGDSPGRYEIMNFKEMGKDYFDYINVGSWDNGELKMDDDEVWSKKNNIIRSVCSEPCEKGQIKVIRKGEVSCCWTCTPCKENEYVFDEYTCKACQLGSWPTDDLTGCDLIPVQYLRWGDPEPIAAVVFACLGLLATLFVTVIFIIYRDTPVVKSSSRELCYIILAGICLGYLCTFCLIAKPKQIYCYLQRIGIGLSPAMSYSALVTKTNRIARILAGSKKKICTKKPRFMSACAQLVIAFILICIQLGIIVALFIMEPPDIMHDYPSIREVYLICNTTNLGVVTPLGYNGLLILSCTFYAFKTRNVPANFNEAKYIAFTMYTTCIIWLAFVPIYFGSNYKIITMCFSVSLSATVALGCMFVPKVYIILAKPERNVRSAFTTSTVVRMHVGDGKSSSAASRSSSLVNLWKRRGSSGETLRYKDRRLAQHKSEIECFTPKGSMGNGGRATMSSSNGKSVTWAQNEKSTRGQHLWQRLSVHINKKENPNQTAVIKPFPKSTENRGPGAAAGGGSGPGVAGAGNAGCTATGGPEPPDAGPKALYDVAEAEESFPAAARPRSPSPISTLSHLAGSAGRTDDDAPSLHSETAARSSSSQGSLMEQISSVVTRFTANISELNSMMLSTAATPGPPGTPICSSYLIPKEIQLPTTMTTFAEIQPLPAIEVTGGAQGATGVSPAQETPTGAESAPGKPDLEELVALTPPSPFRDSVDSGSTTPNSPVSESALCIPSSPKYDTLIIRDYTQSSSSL
Sequence of Metabotropic glutamate receptor 1 (Rattus norvegicus) (P23385 19-1199 limits assumed): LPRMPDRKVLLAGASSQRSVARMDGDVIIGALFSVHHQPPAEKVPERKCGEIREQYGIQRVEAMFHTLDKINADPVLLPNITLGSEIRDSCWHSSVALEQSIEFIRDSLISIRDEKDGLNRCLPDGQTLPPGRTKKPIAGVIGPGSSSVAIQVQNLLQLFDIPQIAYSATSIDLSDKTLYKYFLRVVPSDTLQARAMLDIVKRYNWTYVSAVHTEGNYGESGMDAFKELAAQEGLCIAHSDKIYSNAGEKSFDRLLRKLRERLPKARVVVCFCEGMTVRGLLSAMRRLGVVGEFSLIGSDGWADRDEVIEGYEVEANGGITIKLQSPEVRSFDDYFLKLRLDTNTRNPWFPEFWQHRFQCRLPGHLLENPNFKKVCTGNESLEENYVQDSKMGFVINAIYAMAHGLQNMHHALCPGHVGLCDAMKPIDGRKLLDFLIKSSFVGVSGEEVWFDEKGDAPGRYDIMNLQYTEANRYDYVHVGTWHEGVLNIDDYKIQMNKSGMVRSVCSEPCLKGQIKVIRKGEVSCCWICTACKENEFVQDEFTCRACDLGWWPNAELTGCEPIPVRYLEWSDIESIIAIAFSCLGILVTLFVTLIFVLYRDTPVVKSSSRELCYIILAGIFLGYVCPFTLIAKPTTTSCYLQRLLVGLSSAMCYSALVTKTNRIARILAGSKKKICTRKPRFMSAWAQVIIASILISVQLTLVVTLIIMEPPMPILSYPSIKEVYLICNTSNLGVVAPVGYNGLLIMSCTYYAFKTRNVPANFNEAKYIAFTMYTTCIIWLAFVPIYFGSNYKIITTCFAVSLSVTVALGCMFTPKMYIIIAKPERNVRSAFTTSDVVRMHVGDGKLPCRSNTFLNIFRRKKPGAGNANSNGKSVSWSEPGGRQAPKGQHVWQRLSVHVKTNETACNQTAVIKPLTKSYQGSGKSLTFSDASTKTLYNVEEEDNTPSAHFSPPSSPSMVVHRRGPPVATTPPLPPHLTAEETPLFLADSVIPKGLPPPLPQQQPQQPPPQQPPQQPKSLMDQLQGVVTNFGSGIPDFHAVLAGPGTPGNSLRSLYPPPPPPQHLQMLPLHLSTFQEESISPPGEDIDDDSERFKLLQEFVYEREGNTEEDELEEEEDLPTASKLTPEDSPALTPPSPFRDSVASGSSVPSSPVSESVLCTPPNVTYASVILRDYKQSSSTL
Sequence of Metabotropic glutamate receptor 4 (Rattus norvegicus) (P31423 whole entry): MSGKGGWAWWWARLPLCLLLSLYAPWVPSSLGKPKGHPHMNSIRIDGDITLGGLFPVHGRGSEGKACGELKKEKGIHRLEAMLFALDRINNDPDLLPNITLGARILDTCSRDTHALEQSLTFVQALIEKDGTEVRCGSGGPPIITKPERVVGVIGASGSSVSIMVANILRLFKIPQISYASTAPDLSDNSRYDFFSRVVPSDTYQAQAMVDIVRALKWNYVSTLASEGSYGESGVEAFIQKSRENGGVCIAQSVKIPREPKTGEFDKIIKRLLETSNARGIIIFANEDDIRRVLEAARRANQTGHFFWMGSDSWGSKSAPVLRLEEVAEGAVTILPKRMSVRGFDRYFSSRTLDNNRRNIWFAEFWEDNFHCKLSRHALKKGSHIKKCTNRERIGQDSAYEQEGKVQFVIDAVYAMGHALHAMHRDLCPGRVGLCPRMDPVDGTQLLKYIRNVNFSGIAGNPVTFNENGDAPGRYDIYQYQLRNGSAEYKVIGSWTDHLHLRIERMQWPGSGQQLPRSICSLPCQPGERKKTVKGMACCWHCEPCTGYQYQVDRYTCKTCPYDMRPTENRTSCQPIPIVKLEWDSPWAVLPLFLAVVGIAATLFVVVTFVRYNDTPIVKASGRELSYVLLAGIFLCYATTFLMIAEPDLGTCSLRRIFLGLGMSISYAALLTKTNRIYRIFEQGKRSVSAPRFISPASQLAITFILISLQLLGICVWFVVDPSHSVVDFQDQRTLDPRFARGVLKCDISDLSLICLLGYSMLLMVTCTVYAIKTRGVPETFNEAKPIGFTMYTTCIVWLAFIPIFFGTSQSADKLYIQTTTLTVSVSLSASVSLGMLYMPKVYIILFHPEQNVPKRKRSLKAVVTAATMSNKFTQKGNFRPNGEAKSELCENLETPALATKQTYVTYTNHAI
Sequence of Metabotropic glutamate receptor 2 (Rattus norvegicus) (P31421 19-872 limits assumed): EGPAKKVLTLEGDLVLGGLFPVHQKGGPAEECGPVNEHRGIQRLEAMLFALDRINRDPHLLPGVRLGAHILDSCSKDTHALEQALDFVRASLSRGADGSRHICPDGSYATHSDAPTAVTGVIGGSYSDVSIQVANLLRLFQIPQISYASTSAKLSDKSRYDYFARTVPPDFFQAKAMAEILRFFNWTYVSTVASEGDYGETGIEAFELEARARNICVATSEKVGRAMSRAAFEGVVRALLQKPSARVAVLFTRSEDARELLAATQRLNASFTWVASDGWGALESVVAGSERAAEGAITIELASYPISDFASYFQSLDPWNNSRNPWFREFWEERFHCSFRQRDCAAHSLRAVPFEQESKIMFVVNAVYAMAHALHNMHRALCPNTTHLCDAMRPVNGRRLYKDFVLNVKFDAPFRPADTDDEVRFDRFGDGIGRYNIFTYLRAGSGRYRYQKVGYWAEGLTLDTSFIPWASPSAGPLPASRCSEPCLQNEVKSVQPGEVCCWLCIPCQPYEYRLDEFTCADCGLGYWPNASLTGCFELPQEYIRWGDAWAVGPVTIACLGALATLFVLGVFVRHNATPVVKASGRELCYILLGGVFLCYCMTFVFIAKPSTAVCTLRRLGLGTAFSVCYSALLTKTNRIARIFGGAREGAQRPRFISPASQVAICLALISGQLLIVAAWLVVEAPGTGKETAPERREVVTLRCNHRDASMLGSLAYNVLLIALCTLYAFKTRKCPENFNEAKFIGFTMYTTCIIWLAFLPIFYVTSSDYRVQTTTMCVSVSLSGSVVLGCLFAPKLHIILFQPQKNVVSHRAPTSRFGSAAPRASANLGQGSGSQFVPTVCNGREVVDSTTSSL

Broadly, the Ki is the dissociation constant of the complex between target and ligand, obtained from inhibition or displacement. Higher therefore signals weaker binding. The IC50 is the concentration that gives 50% inhibition. The term ED50 denotes the dose that gives a 50% effect, or the effect in half of the subjects. As to `N[C@@]1(C(=O)O)C[C@@H]2ON=C(C(=O)O)[C@@H]2C1` (racemic), the affinity on Glutamate NMDA receptor [1] corresponds to a Ki of 0.37 µM. For the same compound, the IC50 in assay [2] and in [3] was above 100 µM throughout. Besides, the ED50 with Mus musculus [4] worked out at 22 µmol/kg; with Mus musculus [5], 28 µmol/kg.

For the compound `CC1(C)ON=C(C(=O)O)[C@H]1C[C@@H](N)C(=O)O` (relative stereo), the result in assay [6], in [7], in assay [8] and in assay [9] was inactive. The compound further returned a Ki on Glutamate NMDA receptor [1] above 100 µM. Also, the IC50 in [2] and in assay [3] was above 100 µM in each case.

With `CC1(C)ON=C(C(=O)O)[C@H]1C[C@H](N)C(=O)O` (relative stereo), the result in assay [6], in assay [7], in [8] and in assay [9] was inactive. The same compound returned a Ki on Glutamate NMDA receptor [1] of 79 µM. The IC50 was 12 µM in [2] and above 100 µM in assay [3].

For the compound `N[C@@H](C[C@@H]1CC(C(=O)O)=NO1)C(=O)O` (relative stereo), the outcome (in assay [6]; in assay [7]; in the assay filed under Rattus norvegicus [10]; in the assay filed under Rattus norvegicus [14]; in [8]; in assay [9]) was inactive. Further, the Ki on Glutamate NMDA receptor [1] was 0.21 µM. In addition, the results for the IC50 in [2], in [11] and in assay [3] were above 100 µM, 14.2 µM and above 100 µM, respectively. Moreover, the result in the assay on Mus musculus [12] and with Mus musculus [13] was Active. For the same compound, the 50% effective dose (ED50) was 13.9 µmol/kg in the assay on Mus musculus [4] and 17.9 µmol/kg in the assay with Mus musculus [5].

As to `N[C@H](C[C@@H]1CC(C(=O)O)=NO1)C(=O)O` (relative stereo), the outcome in [6], in [7], in [8] and in [9] was inactive. The same compound gave an inhibition constant Ki at Glutamate NMDA receptor [1] of 0.96 µM. The IC50 in [2] and in assay [3] was above 100 µM in each case. Moreover, the ED50 in the assay with Mus musculus [4] was 19.7 µmol/kg; with Mus musculus [5], 29.9 µmol/kg.

Take `O=C(O)C1CN(C/C=C/P(=O)(O)O)CCN1` (single isomer, unassigned; (-)): the Ki at Glutamate NMDA receptor [15] was 0.04 µM. In addition, the ED50 in the assay on Mus musculus [4] stood at 1.3 µmol/kg; with Mus musculus [5], 3.5 µmol/kg.

Regarding `O=C1NC(=O)C(c2ccccc2)(c2ccccc2)N1` [PHENYTOIN], the ED50 with Mus musculus [4] was 7.3 µmol/kg; in the assay on Mus musculus [5] it was 9.1 µmol/kg.
